Source: ChEMBL document CHEMBL1126842, “Inhibition of herpes simplex virus type 1 ribonucleotide reductase by substituted tetrapeptide derivatives” (J Med Chem, 1993)
Where a SMILES comes first, the peptide text is derived from it. [ ]: non-standard residue; d: D form. The star is where a group is joined. ξ: configuration not given here. Asp(3,3-Me2) = CC(C)(C(=O)O)[C@H](N)C(=O)O; Cyclohexanecarbonyl = O=C(C1CCCCC1)*; Butanoyl(2-Et) = CCC(CC)C(=O)*; Thr(3ξ) = CC(O)[C@H](N)C(=O)O; Tle = CC(C)(C)[C@H](N)C(=O)O; Leu(ol) = CC(C)C[C@H](N)CO; Isovaleryl = CC(C)CC(=O)*; Isobutyryl = CC(C)C(=O)*; Piperidide = C1CCN(*)CC1; Pyrrolidide = C1CCN(*)C1; X1 = CC(C)C(C(=O)*)C(C)C; Bn = c1ccc(C*)cc1

Assays:
[1] = Inhibition of Herpes simplex virus type 1 ribonucleotide reductase; type: functional, Human alphaherpesvirus 1
Outline: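 IC50 taken as the mean of at least three separate determinations, with standard deviation from the mean reported; one entry came from a single determination.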

[2] = target: T1, Ribonucleoside-diphosphate reductase large subunit (Homo sapiens, UniProt P23921); assay: Tested for inhibition of human ribonucleotide reductase
T1 sequence (P23921 whole entry): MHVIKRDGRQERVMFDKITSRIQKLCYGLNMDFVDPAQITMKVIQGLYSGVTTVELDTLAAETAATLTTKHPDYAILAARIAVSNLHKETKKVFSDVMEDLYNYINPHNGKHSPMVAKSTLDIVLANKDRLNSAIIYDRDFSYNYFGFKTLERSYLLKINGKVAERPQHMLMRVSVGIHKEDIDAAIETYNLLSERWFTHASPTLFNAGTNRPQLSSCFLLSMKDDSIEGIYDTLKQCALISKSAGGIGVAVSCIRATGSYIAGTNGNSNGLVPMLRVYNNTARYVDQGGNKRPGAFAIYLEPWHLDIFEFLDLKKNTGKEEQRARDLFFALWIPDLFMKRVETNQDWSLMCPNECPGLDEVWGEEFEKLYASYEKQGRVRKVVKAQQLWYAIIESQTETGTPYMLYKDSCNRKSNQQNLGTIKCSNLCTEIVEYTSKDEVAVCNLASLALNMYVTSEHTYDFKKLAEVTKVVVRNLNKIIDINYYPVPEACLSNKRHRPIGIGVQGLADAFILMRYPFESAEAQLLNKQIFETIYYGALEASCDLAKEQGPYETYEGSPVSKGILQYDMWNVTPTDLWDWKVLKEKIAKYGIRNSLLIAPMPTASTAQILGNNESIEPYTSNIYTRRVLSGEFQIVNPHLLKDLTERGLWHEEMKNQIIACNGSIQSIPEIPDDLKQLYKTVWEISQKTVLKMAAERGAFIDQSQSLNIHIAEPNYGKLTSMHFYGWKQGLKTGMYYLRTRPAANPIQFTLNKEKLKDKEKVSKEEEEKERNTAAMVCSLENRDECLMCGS

| IC50 [1] [µM] | IC50 [2] [µM] | Compound |
| --- | --- | --- |
| 19 | – | CCC(CC)C(=O)N[C@H](C(=O)N[C@@H](CC(=O)N1CCCC1)C(=O)N[C@@H](CC(=O)O)C(=O)NCCC(C)(C)C)C(C)(C)C |
| > 1000 | – | CCC(CC)C(=O)N[C@H](C(=O)N[C@@H](CC(=O)N1CCCC1)C(=O)N[C@@H](CC(=O)O)C(=O)NC(CO)CO)C(C)(C)C |
| 64 | – | CCC(CC)C(=O)N[C@H](C(=O)N[C@@H](CCC1CCCC1)C(=O)N[C@@H](CC(=O)O)C(=O)N[C@@H](CC(C)C)C(=O)O)C(C)(C)C |
| 1.9 | – | CCC(CC)C(=O)N[C@H](C(=O)N[C@@H](CC(=O)N1CCCC1)C(=O)N[C@@H](CC(=O)O)C(=O)N[C@H](CO)CC(C)(C)C)C(C)(C)C |
| 8.1 | – | CCC(CC)C(=O)N[C@H](C(=O)N[C@@H](CC(=O)N1CCCC1)C(=O)N[C@@H](CC(=O)O)C(=O)N[C@H](CO)CC1CCCCC1)C(C)(C)C |
| 1.3 | – | CCC(CC)C(=O)N[C@H](C(=O)N[C@@H](CC(=O)C1CCCC1)C(=O)N[C@@H](CC(=O)O)C(=O)N[C@@H](CC(C)C)C(=O)O)C(C)(C)C |
| > 1000 | – | CC[C@H](C)[C@H](NC(C)=O)C(=O)N[C@@H](CC(=O)N1CCCC1)C(=O)N[C@@H](CC(=O)O)C(=O)N[C@@H](CC(C)C)C(=O)O (Ac-ID(Pyrrolidide)DL-OH) |
| 1.5 | – | CC[C@H](C)[C@H](NC(=O)C1CCCCC1)C(=O)N[C@@H](CC(=O)N1CCCC1)C(=O)N[C@@H](CC(=O)O)C(=O)N[C@@H](CC(C)C)C(=O)O (Cyclohexanecarbonyl-ID(Pyrrolidide)DL-OH) |
| 13 | – | CC[C@H](C)[C@H](NC(=O)[C@@H](N)C(C)C)C(=O)N[C@@H](CC(=O)N1CCCC1)C(=O)N[C@@H](CC(=O)O)C(=O)N[C@@H](CC(C)C)C(=O)O (H-VID(Pyrrolidide)DL-OH) |
| > 2000 | – | CC(C)C[C@H](NC(=O)[C@H](CC(=O)O)NC(=O)[C@H](CC(N)=O)NC(=O)[C@@H](N)C(C)C)C(=O)O (H-VNDL-OH) |
| 10 | – | CC[C@H](C)[C@H](NC(=O)C(C)C)C(=O)N[C@@H](CC(=O)N1CCCC1)C(=O)N[C@@H](CC(=O)O)C(=O)N[C@@H](CC(C)C)C(=O)O (Isobutyryl-ID(Pyrrolidide)DL-OH) |
| 3 | – | CC[C@H](C)[C@H](NC(=O)CC(C)C)C(=O)N[C@@H](CC(=O)N1CCCC1)C(=O)N[C@@H](CC(=O)O)C(=O)N[C@@H](CC(C)C)C(=O)O (Isovaleryl-ID(Pyrrolidide)DL-OH) |
| 2 | – | CC[C@H](C)[C@H](NC(=O)C(C(C)C)C(C)C)C(=O)N[C@@H](CC(=O)N1CCCC1)C(=O)N[C@@H](CC(=O)O)C(=O)N[C@@H](CC(C)C)C(=O)O (X1-ID(Pyrrolidide)DL-OH) |
| 11 | – | CCC(CC)C(=O)N[C@@H](C)C(=O)N[C@@H](CC(=O)N1CCCC1)C(=O)N[C@@H](CC(=O)O)C(=O)N[C@@H](CC(C)C)C(=O)O ({Butanoyl(2-Et)}-AD(Pyrrolidide)DL-OH) |
| 6.1 | – | CCC(CC)C(=O)N[C@@H](CC(=O)O)C(=O)N[C@@H](CC(=O)N1CCCC1)C(=O)N[C@@H](CC(=O)O)C(=O)N[C@@H](CC(C)C)C(=O)O ({Butanoyl(2-Et)}-DD(Pyrrolidide)DL-OH) |
| 77 | – | CCC(CC)C(=O)NCC(=O)N[C@@H](CC(=O)N1CCCC1)C(=O)N[C@@H](CC(=O)O)C(=O)N[C@@H](CC(C)C)C(=O)O ({Butanoyl(2-Et)}-GD(Pyrrolidide)DL-OH) |
| 1.5 | > 1000 | CCC(CC)C(=O)N[C@H](C(=O)N[C@@H](CC(=O)N1CCCC1)C(=O)N[C@@H](CC(=O)O)C(=O)N[C@@H](CC(C)C)C(=O)O)[C@@H](C)CC ({Butanoyl(2-Et)}-ID(Pyrrolidide)DL-OH) |

| IC50 [1] [µM] | IC50 [2] [µM] | Compound |
| --- | --- | --- |
| 14 | – | CCC(CC)C(=O)N[C@@H](CCCCN)C(=O)N[C@@H](CC(=O)N1CCCC1)C(=O)N[C@@H](CC(=O)O)C(=O)N[C@@H](CC(C)C)C(=O)O ({Butanoyl(2-Et)}-KD(Pyrrolidide)DL-OH) |
| 4.4 | – | CCC(CC)C(=O)N[C@H](C(=O)N[C@@H](CC(=O)N1CCCC1)C(=O)N[C@@H](CC(=O)O)C(=O)N[C@@H](CC(C)C)C(=O)O)[C@@H](C)O ({Butanoyl(2-Et)}-TD(Pyrrolidide)DL-OH) |
| 3.1 | – | CCC(CC)C(=O)N[C@H](C(=O)N[C@@H](CC(=O)N1CCCC1)C(=O)N[C@@H](CC(=O)O)C(=O)N[C@@H](CC(C)C)C(=O)O)C(C)OCc1ccccc1 (stereo partly drawn) ({Butanoyl(2-Et)}-[Thr(3ξ)](Bn)D(Pyrrolidide)DL-OH) |
| 6.9 | – | CCNC(=O)C[C@H](NC(=O)[C@@H](NC(=O)C(CC)CC)C(C)(C)C)C(=O)N[C@@H](CC(=O)O)C(=O)N[C@@H](CC(C)C)C(=O)O ({Butanoyl(2-Et)}-[Tle]D(NHEt)DL-OH) |
| 4.7 | – | CCOC(=O)C[C@H](NC(=O)[C@@H](NC(=O)C(CC)CC)C(C)(C)C)C(=O)N[C@@H](CC(=O)O)C(=O)N[C@@H](CC(C)C)C(=O)O ({Butanoyl(2-Et)}-[Tle]D(OEt)DL-OH) |
| 1.3 | – | CCC(CC)C(=O)N[C@H](C(=O)N[C@@H](CC(=O)N1CCCCC1)C(=O)N[C@@H](CC(=O)O)C(=O)N[C@@H](CC(C)C)C(=O)O)C(C)(C)C ({Butanoyl(2-Et)}-[Tle]D(Piperidide)DL-OH) |
| > 1000 | – | CCC(CC)C(=O)N[C@H](C(=O)N[C@@H](CC(=O)N1CCCC1)C(=O)N[C@@H](C)C(=O)N[C@@H](CC(C)C)C(=O)O)C(C)(C)C ({Butanoyl(2-Et)}-[Tle]D(Pyrrolidide)AL-OH) |
| > 1000 | – | CCC(CC)C(=O)N[C@H](C(=O)N[C@@H](CC(=O)N1CCCC1)C(=O)N[C@@H](CC(=O)O)C(=O)N[C@@H](C)C(=O)O)C(C)(C)C ({Butanoyl(2-Et)}-[Tle]D(Pyrrolidide)DA-OH) |
| 0.6 | > 1000 | CCC(CC)C(=O)N[C@H](C(=O)N[C@@H](CC(=O)N1CCCC1)C(=O)N[C@@H](CC(=O)O)C(=O)N[C@@H](CC(C)C)C(=O)O)C(C)(C)C ({Butanoyl(2-Et)}-[Tle]D(Pyrrolidide)DL-OH) |
| 5.6 | – | CCC(CC)C(=O)N[C@H](C(=O)N[C@@H](CC(=O)N1CCCC1)C(=O)N[C@@H](CC(=O)O)C(=O)N[C@H](CO)CC(C)C)C(C)(C)C ({Butanoyl(2-Et)}-[Tle]D(Pyrrolidide)D[Leu(ol)]) |
| > 1000 | – | CCC(CC)C(=O)N[C@H](C(=O)N[C@@H](CC(=O)N1CCCC1)C(=O)N[C@@H](CCC(=O)O)C(=O)N[C@@H](CC(C)C)C(=O)O)C(C)(C)C ({Butanoyl(2-Et)}-[Tle]D(Pyrrolidide)EL-OH) |
| 0.18 | – | CCC(CC)C(=O)N[C@H](C(=O)N[C@@H](CC(=O)N1CCCC1)C(=O)N[C@H](C(=O)N[C@@H](CC(C)C)C(=O)O)C(C)(C)C(=O)O)C(C)(C)C ({Butanoyl(2-Et)}-[Tle]D(Pyrrolidide)[Asp(3,3-Me2)]L-OH) |
| > 1000 | – | CCC(CC)C(=O)N[C@H](C(=O)N[C@@H](CCC(=O)N1CCCC1)C(=O)N[C@@H](CC(=O)O)C(=O)N[C@@H](CC(C)C)C(=O)O)C(C)(C)C ({Butanoyl(2-Et)}-[Tle]E(Pyrrolidide)DL-OH) |
| 100 | – | CCC(CC)C(=O)N[C@H](C(=O)N[C@@H](CC(N)=O)C(=O)N[C@@H](CC(=O)O)C(=O)N[C@@H](CC(C)C)C(=O)O)C(C)(C)C ({Butanoyl(2-Et)}-[Tle]NDL-OH) |
| 190 | – | H-AVVNDL-OH |
| 220 | – | H-GAVVNDL-OH |

| Compound | IC50 [1] [µM] | IC50 [2] [µM] |
| --- | --- | --- |
| CC(C)C[C@H](NC(=O)[C@H](CC(=O)O)NC(=O)[C@H](CC(N)=O)NC(=O)[C@@H](NC(=O)[C@@H](NC(=O)[C@H](C)NC(=O)CNC(=O)[C@H](C)NC(=O)[C@@H](N)Cc1ccc(O)cc1)C(C)C)C(C)C)C(=O)O | 38 | – |
| H-AGAVVNDL-OH | 280 | – |
| H-YAGAVVND-OH | > 2000 | – |
